# Measurements taken from paper PMC3545090 (Biochemistry, 2012).
# Entries after “also recorded” stand apart in the source; their conditions may differ.
# Legend:
# [1] = target: T1, Syk (Homo sapiens, UniProt P43405); conditions: cited from earlier work
# [2] = target: Syk-EGFP (Mus musculus, UniProt P48025); experiment: In vitro kinase assay, immobilized Syk-EGFP, ELISA-based fluorescence detection; type: biochemical; conditions: for rate of phosphorylation compared with other substrates: Syk-EGFP 6 nM, each substrate 4 μM, 5 mM MnCl2, HEPES pH 7.2 (Fig. 2b)
# Procedure, shortened: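 Syk-EGFP immunoprecipitated from lysates of DT40 chicken B cells on anti-GFP beads. Bead-bound kinase (6 nM in the 4 μM substrate comparison) was mixed with peptide (4 μM, or a concentration range) in 500 μM ATP, 5 mM MnCl2, HEPES pH 7.2. Timed aliquots were EDTA-quenched. Neutravidin-captured peptide was probed with 4G10 anti-phosphotyrosine and HRP secondary, then read by Amplex Red (ex 532/em 590 nm). Initial velocities were fitted to a sigmoidal curve; three replicates.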
# [3] = tested on: Syk Y525/526; experiment: Western blot of Syk Y525/526 phosphorylation in primary splenic B cells; type: cell-based; conditions: mouse primary splenic B cells, anti-IgM F(ab′)2
# Procedure, shortened: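 Mouse splenic B cells enriched by panning, at 5 × 10^6 cells/mL, pre-treated with tyrosine kinase inhibitor or DMSO vehicle. SAStide biosensor peptide (25 μM) added 15 min before anti-IgM F(ab′)2 (5 μg/mL); harvested 0, 5, 10, 15 min after. Immunoblot: 5% goat serum block 1 h; primary antibodies 1:1,000, 1 h at room temperature; HRP secondary, ECL detection.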
# [4] = target: T1, Syk; experiment: Western blot of Syk tyrosine phosphorylation in inhibitor-treated DG75 cells; type: cell-based; conditions: anti-IgM 5 μg/mL + H2O2 1 mM
# [5] = tested on: DG75 cells; experiment: Cell toxicity in DG75 cells; type: cell-based; conditions: high concentrations, in the presence of BCR activation and oxidative stress; loss of tubulin and Syk immunoblot signal
# [6] = tested on: acute myelogenous leukemia; conditions: ref [34]; cited from earlier work
# [7] = tested on: allergic rhinitis; conditions: delivered intranasally; ref [31]; cited from earlier work
# [8] = tested on: non-Hodgkins lymphomas; conditions: ongoing trial, very small cohort; ref [29]; cited from earlier work
# [9] = tested on: rheumatoid arthritis; conditions: vs placebo; ref [32]; cited from earlier work
# [10] = tested on: kinases; conditions: binding affinity for kinases; ref [30]; cited from earlier work
# [11] = tested on: peripheral T-cell lymphoma cells; conditions: cells with elevated Syk Y525/Y526 phosphorylation; ref [8]; cited from earlier work
# [12] = 500 μM ATP, average of three replicate experiments
# [13] = different enzyme preparation and ATP concentration from this paper, ref [13b]
# Chain of Syk-EGFP (P48025 whole entry): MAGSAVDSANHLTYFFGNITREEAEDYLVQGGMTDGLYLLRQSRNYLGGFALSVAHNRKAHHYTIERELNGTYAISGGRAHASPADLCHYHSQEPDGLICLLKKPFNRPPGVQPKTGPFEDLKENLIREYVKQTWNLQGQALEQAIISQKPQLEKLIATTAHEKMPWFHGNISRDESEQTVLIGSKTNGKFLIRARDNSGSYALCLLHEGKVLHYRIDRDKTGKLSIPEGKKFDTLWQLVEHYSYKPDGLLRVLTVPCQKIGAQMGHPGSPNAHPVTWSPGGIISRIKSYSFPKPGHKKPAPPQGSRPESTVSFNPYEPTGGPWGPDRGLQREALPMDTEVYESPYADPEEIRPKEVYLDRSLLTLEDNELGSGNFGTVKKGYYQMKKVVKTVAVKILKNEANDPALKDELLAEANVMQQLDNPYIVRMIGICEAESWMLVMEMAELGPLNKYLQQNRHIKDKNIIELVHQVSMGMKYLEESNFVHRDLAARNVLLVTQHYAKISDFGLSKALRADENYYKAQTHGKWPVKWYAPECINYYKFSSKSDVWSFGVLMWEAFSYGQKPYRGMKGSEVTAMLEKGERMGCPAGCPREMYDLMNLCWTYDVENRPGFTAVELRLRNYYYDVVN
compound,measurement,setting,value
GGEDPDYEWPSAGGKbGG [Phage],substrate inhibition at higher concentrations,"[1]; phage display peptide, Syk, ref [13d]",greater than 20 μM
same,rate of phosphorylation compared with other substrates,[2]; [12],more efficiently phosphorylated
Cc1nc(Nc2ncc(C(=O)Nc3c(C)cccc3Cl)s2)cc(N2CCN(CCO)CC2)n1 [dasatinib],Y525/526 phosphorylation in the presence of inhibitor (Western blot),[3],Y525/526 remained phosphorylated
same,level of Syk tyrosine phosphorylation (Western blot),[4],reduction in the level of Syk tyrosine phosphorylation
"Oc1cc(O)cc(/C=C/c2ccc(O)c(O)c2)c1 [piceatannol, 3,4,3′,5′-tetrahydroxy-trans-stilbene]",toxicity to DG75 cells,[5],toxic to DG75 cells
same,Y525/526 phosphorylation in the presence of inhibitor (Western blot),[3],Y525/526 remained phosphorylated
same,level of Syk tyrosine phosphorylation (Western blot),[4],reduction in the level of Syk tyrosine phosphorylation
GGEDDEYEEVGGKbGG [Syktide],Km,[1]; [13],3 µM
same,kcat,[1]; [13],1.04 s⁻¹
GGDEEDYEEPDEPGGKbGG [SAStide],Vmax,"[2]; SAStide at a range of concentrations, immunoprecipitated Syk-EGFP, 500 μM ATP, 5 mM MnCl2, HEPES pH 7.2, sigmoidal fit, three replicate experiments",11 ± 1 pmol/min
same,rate of phosphorylation compared with other substrates,[2]; [12],"phosphorylated more rapidly than the previously reported Syktide sequence, but not as rapidly as the phage display-derived sequence; also recorded: phosphorylated more efficiently than the parent Syktide"
same,substrate inhibition,"[2]; concentrations up to 100 μM, immunoprecipitated Syk-EGFP",no substrate inhibition at concentrations up to 100 μM
same,Km,"[2]; read-out: Khalf (substrate concentration at half of Vmax in a sigmoidal curve, analogous to Km), SAStide at a range of concentrations, immunoprecipitated Syk-EGFP, 500 μM ATP, 5 mM MnCl2, HEPES pH 7.2, sigmoidal fit, average of three replicate experiments",86 ± 10 µM
gemtuzumab ozogamicin: therapeutic antibody conjugated to a toxin,response in relation to lower Syk expression,[6],lack of response
Oc1cccc(Nc2ncc(F)c(Nc3cccc(O)c3)n2)c1 [R112],relief of allergic rhinitis symptoms,[7],effective for relieving allergic rhinitis symptoms
COc1cc(Nc2ncc(F)c(Nc3ccc4c(n3)N(COP(=O)(O)O)C(=O)C(C)(C)O4)n2)cc(OC)c1OC [fostamatinib],response by lymphoma subtype,[8],slightly better response in chronic lymphocytic leukemia than the other types
same,response rates,[8],response rates were low overall
same,"benefit in rheumatoid arthritis, patients receiving methotrexate",[9],significant benefit (over placebo)
COc1cc(Nc2ncc(F)c(Nc3ccc4c(n3)NC(=O)C(C)(C)O4)n2)cc(OC)c1OC [R406],kinase selectivity,[10],one of the least selective kinase inhibitors evaluated
same,apoptosis and proliferation,[11],induces apoptosis and blocks proliferation
